The values below come from ChEMBL document CHEMBL1130007, “Carbocyclic oxetanocins lacking the C-3' methylene” (1997).

Values after ≈ are worked out from the molar mass of the structure shown.

Common to all, as to type: functional
Assay [1] concerns HEL. Kind of assay: Minimum inhibitory conc. for 50% inhibition of growth in HEL cells. The conditions noted are these: Homo sapiens. The essentials:
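HEL cell cytotoxicity was measured as inhibition of normal cell growth. The value is the concentration inhibiting growth by 50%.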

In assay [2] the test system is E6SM. Kind of assay: Minimum inhibitory conc. for 50% inhibition of alteration of morphology in E6SM cells. Particulars: Homo sapiens. The essentials: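 Toxicity in E6SM, HeLa or Vero cultures was judged by microscopically visible alteration of normal cell morphology. The value is the concentration producing this alteration (50%).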
The subject of assay [3] is E6SM. Kind of assay: Minimum inhibitory conc. for 50% inhibition of HSV-2 (G) virus induced cytopathicity in E6SM cells. The conditions noted are these: Homo sapiens. The essentials:
(§1)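 Confluent E6SM or Vero monolayers were infected with 100 CCID50 of virus and allowed 1 h of adsorption. Residual virus was then removed. Cultures were incubated with compound in serial dilutions (400, 200, 100, ... µg/mL). Cytopathicity was scored when it was complete in the untreated infected controls.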
(In general: Protection from cytopathic effect is a common read-out in antiviral testing.)

Assay [4] deals with E6SM. Nature of the assay: Minimum inhibitory conc. for 50% inhibition of TK HSV-1 (B2006) virus induced cytopathicity in E6SM cells. Particulars: Homo sapiens. The essentials: as §1
Assay [5] concerns E6SM. Nature of the assay: Minimum inhibitory conc. for 50% inhibition of HSV-1 (KOS) virus induced cytopathicity in E6SM cells. Particulars: Homo sapiens.
The test system of assay [6] is E6SM. Nature of the assay: Minimum inhibitory conc. for 50% inhibition of vaccinia virus induced cytopathicity in E6SM cells. Particulars: Homo sapiens.
Assay [7] deals with E6SM. Nature of the assay: Minimum inhibitory conc. for 50% inhibition of vesicular stomatitis virus induced cytopathicity in E6SM cells. Particulars: Homo sapiens.
Assay [8] relates to HEL. Nature of the assay: Minimum inhibitory conc. for 50% inhibition of VZV (YS) virus plaque formation in HEL cells. Particulars: Homo sapiens.
Assay [9] concerns E6SM. Kind of assay: Minimum inhibitory conc. for 50% inhibition of HSV-1 (F) virus induced cytopathicity in E6SM cells. Particulars: Homo sapiens. An outline of the steps: as §1
The subject of assay [10] is HEL. Nature of the assay: Minimum inhibitory conc. for 50% inhibition of TK VZV (07/1) virus plaque formation in HEL cells. Particulars: Homo sapiens.
For assay [11], the system named is HEL. Nature of the assay: Minimum inhibitory conc. for 50% inhibition of TK-VZV (YS/R) virus plaque formation in HEL cells. The conditions noted are these: Homo sapiens.
Assay [12] relates to E6SM. Nature of the assay: Minimum inhibitory conc. for 50% inhibition of HSV-1 (McIntyre) virus induced cytopathicity in E6SM cells. Particulars: Homo sapiens.
Assay [13] relates to HEL. Kind of assay: Minimum inhibitory conc. for 50% inhibition of VZV (OKA) virus plaque formation in HEL cells. Particulars: Homo sapiens.
The test system of assay [14] is E6SM. Nature of the assay: Minimum inhibitory conc. for 50% inhibition of HSV-2 (196) virus induced cytopathicity in E6SM cells. The conditions noted are these: Homo sapiens. The essentials:
as §1

Assay [15] has as its system E6SM. Nature of the assay: Minimum inhibitory conc. for 50% inhibition of HSV-2 (Lyons) virus induced cytopathicity in E6SM cells. The conditions noted are these: Homo sapiens. An outline of the steps:
as §1

The subject of assay [16] is HEL. Nature of the assay: Minimum inhibitory conc. for 50% inhibition of CMV (AD-169) virus plaque formation in HEL cells. The conditions noted are these: Homo sapiens. An outline of the steps: (§2)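 HEL cell cultures were inoculated with 100 CCID50 of virus and allowed 1 h of adsorption. Residual virus was then removed. Cultures were incubated with compound at graded concentrations (400, 200, 100, ... µg/mL). Read-out was virus plaque formation, scored when the infected controls were fully affected. The value is the concentration reducing plaque formation by 50%.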

Assay [17] concerns HEL. Kind of assay: Minimum inhibitory conc. for 50% inhibition of CMV (Davis) virus plaque formation in HEL cells. The conditions noted are these: Homo sapiens. An outline of the steps: as §2
In assay [18] the test system is Vero. Nature of the assay: Minimum inhibitory conc. for 50% inhibition of forest virus induced cytopathicity in Vero cells. Particulars: Chlorocebus sabaeus. The essentials: as §1
The test system of assay [19] is Vero. Kind of assay: Minimum inhibitory conc. for 50% inhibition of Parainfluenza-3 virus induced cytopathicity in Vero cells. The conditions noted are these: Chlorocebus sabaeus. The essentials: as §1
Assay [20] relates to Vero. Kind of assay: Minimum inhibitory conc. for 50% inhibition of Reo-1 virus induced cytopathicity in Vero cells. The conditions noted are these: Chlorocebus sabaeus. An outline of the steps:
as §1

Assay [21] deals with Vero. Nature of the assay: Minimum inhibitory conc. for 50% inhibition of alteration of morphology in Vero cells. Particulars: Chlorocebus sabaeus.
In assay [22] the test system is HeLa. Nature of the assay: Minimum inhibitory conc. for 50% inhibition of vesicular stomatitis virus induced cytopathicity in HeLa cells. Particulars: Homo sapiens.
Assay [23] has as its system Vero. Nature of the assay: Minimum inhibitory conc. for 50% inhibition of Sindbis virus induced cytopathicity in Vero cells. The conditions noted are these: Chlorocebus sabaeus. An outline of the steps:
as §1

For assay [24], the system named is HeLa. Kind of assay: Minimum inhibitory conc. for 50% inhibition of morphology […] in HeLa cells. Particulars: Homo sapiens.
For assay [25], the system named is HeLa. Nature of the assay: Minimum inhibitory conc. for 50% inhibition of Polio-1 virus induced cytopathicity in HeLa cells. Particulars: Homo sapiens.
The subject of assay [26] is HeLa. Nature of the assay: Minimum inhibitory conc. for 50% inhibition of coxsackie B4 virus induced cytopathicity in HeLa cells. Particulars: Homo sapiens.

Turning to `Nc1nc2c(ncn2COCCO)c(=O)[nH]1` [ACYCLOVIR], the MIC with HEL [1] was greater than 200 µg/mL; against E6SM [2] it was 400 µg/mL (≈ 1780 µM); against E6SM [3], 0.07 µg/mL (≈ 0.311 µM); in the assay on E6SM [4] it was 70 µg/mL (≈ 311 µM); in the assay on E6SM [5] it was 0.04 µg/mL (≈ 0.178 µM); against E6SM [6], greater than 200 µg/mL. The compound further gave an MIC against E6SM [7] greater than 200 µg/mL.
For the compound `O=c1[nH]c(=O)n([C@H]2C[C@H](O)[C@@H](CO)O2)cc1/C=C/Br` [BRIVUDINE], the MIC in the assay on HEL [1] was 150 µg/mL (≈ 450 µM); against HEL [8], 2 ng/mL (≈ 0.006 µM); against E6SM [2] it was greater than 400 µg/mL; against E6SM [3] it was greater than 200 µg/mL; against E6SM [9], 0.01 µg/mL (≈ 0.03 µM); against HEL [10], 5 µg/mL (≈ 15 µM). Moreover, the MIC against E6SM [4] was 7 µg/mL (≈ 21 µM); in the assay with HEL [11], greater than 50 µg/mL; against E6SM [12] it was 7 ng/mL (≈ 0.021 µM); in the assay with HEL [13] it was 0.8 ng/mL (≈ 0.0024 µM); in the assay with E6SM [14] it was greater than 200 µg/mL; in the assay with E6SM [5], 0.004 µg/mL (≈ 0.012 µM). Also, the MIC in the assay on E6SM [6] is 0.07 µg/mL (≈ 0.21 µM); in the assay on E6SM [7], greater than 200 µg/mL; with E6SM [15], 100 µg/mL (≈ 300 µM).
`Nc1ccn(C[C@@H](CO)OCP(=O)(O)O)c(=O)n1.O.O` [CIDOFOVIR]: the MIC in the assay with HEL [16] came out at 0.06 µg/mL; against HEL [17] it was 0.07 µg/mL.
As to `Nc1nc2c(ncn2COC(CO)CO)c(=O)[nH]1` [GANCICLOVIR], the MIC in the assay on HEL [16] was 1.5 µg/mL (≈ 5.88 µM); against HEL [17], 0.13 µg/mL (≈ 0.509 µM).
Turning to `NC(=O)c1ncn([C@@H]2O[C@H](CO)[C@@H](O)[C@H]2O)n1` [RIBAVIRIN], the MIC is 300 µg/mL (≈ 1230 µM) with Vero [18]; 70 µg/mL (≈ 287 µM) in the assay on Vero [19]; 70 µg/mL (≈ 287 µM) in the assay with Vero [20]; greater than 400 µg/mL in the assay with Vero [21]; 4 µg/mL (≈ 16.4 µM) with HeLa [22]; 150 µg/mL (≈ 614 µM) in the assay on Vero [23]. Also, the results for the MIC in the assay on HeLa [24], with HeLa [25] and against HeLa [26] were greater than 200 µg/mL, 70 µg/mL (≈ 287 µM) and 70 µg/mL (≈ 287 µM), respectively.
